Reference: ChEMBL document CHEMBL3351269, “Phenylimidazoles as potent and selective inhibitors of coagulation factor XIa with in vivo antithrombotic activity” (J Med Chem, 2014)

Experiments:
Coagulation factor VII = target: T1, Coagulation factor VII (Homo sapiens, UniProt P08709); assay: Inhibition of human coagulation factor 7a using H-(D)-Ile-Pro-Arg-pNA as substrate by spectrophotometric analysis
T1 sequence (P08709 whole entry): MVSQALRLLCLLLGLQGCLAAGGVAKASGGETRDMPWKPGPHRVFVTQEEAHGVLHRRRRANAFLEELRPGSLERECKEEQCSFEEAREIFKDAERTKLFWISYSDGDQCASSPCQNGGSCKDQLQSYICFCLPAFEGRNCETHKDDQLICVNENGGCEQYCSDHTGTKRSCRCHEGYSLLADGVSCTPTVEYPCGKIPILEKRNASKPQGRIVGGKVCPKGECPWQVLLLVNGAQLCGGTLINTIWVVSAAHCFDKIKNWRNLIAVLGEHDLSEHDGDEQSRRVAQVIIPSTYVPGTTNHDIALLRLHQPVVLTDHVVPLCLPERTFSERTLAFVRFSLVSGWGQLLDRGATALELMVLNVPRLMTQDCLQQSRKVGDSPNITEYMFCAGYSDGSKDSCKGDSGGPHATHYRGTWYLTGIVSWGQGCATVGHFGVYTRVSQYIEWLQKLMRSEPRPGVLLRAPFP
Method in brief: (§1)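 Purified human enzymes; reaction started by adding enzyme to substrate with or without inhibitor, excess substrate and inhibitor over enzyme, 1% DMSO, room temperature, 10–120 min. pNA read at 405 nm. FXIa, FXIIa and chymotrypsin in HEPES pH 7.4 with NaCl, KCl and PEG; FXa and kallikrein in phosphate pH 7.5; FVIIa in HEPES with CaCl2. IC50 from duplicates over 8–11 concentrations, converted to Ki assuming competitive inhibition.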

Coagulation factor X = Coagulation factor X (Homo sapiens, UniProt P00742); assay: Inhibition of human coagulation factor 10a using N-benzoyl-Ile-Glu-(OH, OMe)-Gly-Arg-pNA as substrate by spectrophotometric analysis; method in brief: as §1
Plasma kallikrein = Plasma kallikrein (Homo sapiens, UniProt P03952); assay: Inhibition of human plasma kallikrein using H-D-Pro-Phe-Arg-pNA as substrate; method in brief: as §1
Coagulation factor XII = target: T2, Coagulation factor XII (Homo sapiens, UniProt P00748); assay: Inhibition of human coagulation factor 12a using H-(D)-CHT-Gly-Arg-pNA as substrate by spectrophotometric analysis; method in brief: as §1
T2 sequence (P00748 whole entry): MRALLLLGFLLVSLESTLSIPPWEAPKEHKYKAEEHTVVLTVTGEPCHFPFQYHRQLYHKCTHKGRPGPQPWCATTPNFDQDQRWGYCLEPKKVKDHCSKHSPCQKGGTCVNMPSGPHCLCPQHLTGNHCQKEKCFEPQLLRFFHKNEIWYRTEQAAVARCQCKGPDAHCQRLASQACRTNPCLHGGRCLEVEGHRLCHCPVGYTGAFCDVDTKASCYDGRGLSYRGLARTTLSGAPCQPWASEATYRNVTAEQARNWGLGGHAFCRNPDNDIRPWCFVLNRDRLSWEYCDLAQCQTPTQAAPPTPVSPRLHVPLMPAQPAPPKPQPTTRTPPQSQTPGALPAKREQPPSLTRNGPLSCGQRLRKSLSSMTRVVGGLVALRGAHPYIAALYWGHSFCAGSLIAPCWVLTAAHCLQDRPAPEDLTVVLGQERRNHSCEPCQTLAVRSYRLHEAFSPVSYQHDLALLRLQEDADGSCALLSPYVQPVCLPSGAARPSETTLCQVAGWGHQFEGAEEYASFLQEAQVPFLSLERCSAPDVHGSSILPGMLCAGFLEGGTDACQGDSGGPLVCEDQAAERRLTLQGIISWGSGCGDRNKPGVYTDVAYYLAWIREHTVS

Coagulation factor IX = Coagulation factor IX (Homo sapiens, UniProt P00740); assay: Inhibition of human coagulation factor 9a by spectrophotometric analysis
Method in brief: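 Purified human factor IXa; buffer 50 mM Tris pH 7.4, 100 mM NaCl, 5 mM CaCl2, 0.5% PEG 8000, 2% DMSO; room temperature. Reaction started with enzyme added to substrate ± inhibitor, in excess substrate and inhibitor, for 10–120 min. Rate read as pNA A405 or AMC fluorescence. Duplicate IC50s from 8–11 concentrations; Ki = IC50/(1+[S]/Km), assuming competitive inhibition.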

Prothrombin = Prothrombin (Homo sapiens, UniProt P00734); assay: Inhibition of human coagulation thrombin using pyro-Glu-Pro-Argp-NA as substrate by spectrophotometric analysis
Method in brief: (§2)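 Purified enzymes (α-thrombin; trypsin) in 100 mM sodium phosphate pH 7.5, 200 mM NaCl, 0.5% PEG 8000, 1% DMSO final, room temperature. Enzyme added last to substrate ± inhibitor, with substrate and inhibitor in excess. pNA release read at 405 nm over 10−120 min. IC50 from duplicate runs over 8−11 concentrations, then converted to Ki assuming competitive inhibition, using Km.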

Trypsin = Trypsin (Homo sapiens, UniProt P07477+P07478+P35030); assay: Inhibition of human coagulation trypsin using N-benzoyl-Ile-Glu-(OH, OMe)-Gly-Arg-pNA as substrate by spectrophotometric analysis; type: protein assay; method in brief: as §2
[1] = Inhibition of human coagulation chymotrypsin using MeO-Suc-Arg-Pro-Tyr-pNA as substrate by spectrophotometric analysis; method in brief: as §1
Plasma = assay: Anticoagulant activity in healthy human plasma assessed as prothrombin time by PT assay; type: functional
Method in brief: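 Citrated healthy-volunteer plasma spiked with inhibitor (10 mM DMSO stock diluted in plasma, up to seven concentrations). PT with Thromboplastin C-Plus: plasma warmed 3 min at 37 °C before reagent was added. Duplicates, as mean ratio to baseline control. Concentration that doubles clotting time by linear interpolation, as total plasma concentration.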

[2] = Inhibition of rabbit coagulation factor 11a using p-nitroaniline as substrate assessed as substrate hydrolysis by spectrophotometrically; set-up: species or system Oryctolagus cuniculus
[3] = Inhibition of rabbit coagulation factor 11a using p-nitroaniline as substrate assessed as substrate hydrolysis at 37 degC by spectrophotometrically; set-up: species or system Oryctolagus cuniculus
Method in brief: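 Rabbit FXIa, chromogenic pNA-release read at 405 nm, run at 37 °C. IC50 from duplicate determinations over 8–11 concentrations, converted to Ki by Ki = IC50/(1+[S]/Km), assuming competitive inhibition.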

[4] = Inhibition of rabbit coagulation thrombin using pyro-Glu-Pro-Argp-NA as substrate by spectrophotometric analysis; set-up: species or system Oryctolagus cuniculus
[5] = Anticoagulant activity in rabbit plasma assessed as concentration required to 2 fold prolong clotting time by aPTT assay; type: functional, Oryctolagus cuniculus
[6] = Volume of distribution at steady state in rabbit plasma at 0.5 mg/kg, iv; type: ADME, organism-based, Oryctolagus cuniculus; set-up: dose 0.5 mg/kg, route intravenous; details: read-out: Vdss
Method in brief: (§3)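 Single iv dose of 0.5 mg/kg in rabbits; concentrations measured in rabbit plasma.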

[7] = Half life in rabbit plasma at 0.5 mg/kg, iv; type: ADME, organism-based, Oryctolagus cuniculus; set-up: dose 0.5 mg/kg, route intravenous; method in brief: as §3
[8] = Mean residence time in rabbit plasma at 0.5 mg/kg, iv; type: ADME, organism-based, Oryctolagus cuniculus; set-up: dose 0.5 mg/kg, route intravenous; method in brief: as §3
[9] = Plasma protein binding in rabbit at 0.5 mg/kg, iv; type: ADME, organism-based, Oryctolagus cuniculus; set-up: dose 0.5 mg/kg, route intravenous; details: read-out: PPB (converted)

Coagulation factor X, sequence (P00742 41-179 limits assumed): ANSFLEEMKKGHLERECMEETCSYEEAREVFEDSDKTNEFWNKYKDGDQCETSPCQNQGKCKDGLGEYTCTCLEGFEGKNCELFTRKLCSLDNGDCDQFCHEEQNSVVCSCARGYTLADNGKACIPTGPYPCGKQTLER
Coagulation factor X, sequence (P00742 235-488 limits assumed): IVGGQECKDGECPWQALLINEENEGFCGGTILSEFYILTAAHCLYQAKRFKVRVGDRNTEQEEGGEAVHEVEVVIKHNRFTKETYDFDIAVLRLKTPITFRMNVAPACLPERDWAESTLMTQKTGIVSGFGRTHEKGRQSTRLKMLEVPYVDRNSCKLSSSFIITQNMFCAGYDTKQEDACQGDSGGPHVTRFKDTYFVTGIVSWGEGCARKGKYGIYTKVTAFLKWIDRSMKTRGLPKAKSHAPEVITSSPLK
Coagulation factor IX, sequence (P00740 47-191 limits assumed): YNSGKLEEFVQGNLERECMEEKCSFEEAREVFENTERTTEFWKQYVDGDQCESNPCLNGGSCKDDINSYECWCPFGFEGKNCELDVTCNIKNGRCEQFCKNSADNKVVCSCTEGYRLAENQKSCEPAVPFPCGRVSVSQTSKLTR
Coagulation factor IX, sequence (P00740 227-461 limits assumed): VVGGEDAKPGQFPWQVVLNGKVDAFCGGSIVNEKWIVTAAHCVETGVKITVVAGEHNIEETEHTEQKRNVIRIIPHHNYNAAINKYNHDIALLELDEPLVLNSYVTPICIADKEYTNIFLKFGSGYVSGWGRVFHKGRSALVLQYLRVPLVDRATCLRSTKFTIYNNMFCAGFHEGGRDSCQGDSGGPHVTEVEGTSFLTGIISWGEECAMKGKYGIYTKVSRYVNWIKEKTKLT
Plasma kallikrein, sequence (P03952 20-390 limits assumed): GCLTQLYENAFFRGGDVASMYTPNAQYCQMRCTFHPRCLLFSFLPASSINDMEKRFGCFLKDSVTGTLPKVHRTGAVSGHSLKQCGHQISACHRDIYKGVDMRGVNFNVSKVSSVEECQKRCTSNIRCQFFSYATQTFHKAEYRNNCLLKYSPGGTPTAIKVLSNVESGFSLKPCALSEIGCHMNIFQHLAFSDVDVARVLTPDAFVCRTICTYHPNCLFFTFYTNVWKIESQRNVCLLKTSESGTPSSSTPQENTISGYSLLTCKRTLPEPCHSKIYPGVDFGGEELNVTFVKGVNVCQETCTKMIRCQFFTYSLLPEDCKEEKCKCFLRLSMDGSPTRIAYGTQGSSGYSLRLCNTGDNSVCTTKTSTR
Plasma kallikrein, sequence (P03952 391-638 limits assumed): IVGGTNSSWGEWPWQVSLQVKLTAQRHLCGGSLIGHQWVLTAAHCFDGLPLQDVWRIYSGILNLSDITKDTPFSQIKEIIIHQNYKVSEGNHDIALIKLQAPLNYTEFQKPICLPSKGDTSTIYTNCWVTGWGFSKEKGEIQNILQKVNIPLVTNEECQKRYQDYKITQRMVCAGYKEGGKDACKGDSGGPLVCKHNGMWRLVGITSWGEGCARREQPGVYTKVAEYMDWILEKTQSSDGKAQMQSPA

Ki (Coagulation factor VII): 4.22 µM
Ki (Coagulation factor X): 6.39 µM
Ki (Plasma kallikrein): 0.005 µM
Ki (Coagulation factor XII): 9.22 µM
Ki (Coagulation factor IX): > 34.9 µM
Ki (Prothrombin): > 12.6 µM
Ki (Trypsin): 0.023 µM
Ki [1]: > 20.8 µM
Ki [2]: 0.0006 µM
Ki [3]: 0.0012 µM
Ki [4]: > 20 µM
Vd [6]: 0.7 L/kg
half-life [7]: 60 min
MRT [8]: 36 min
fraction unbound [9]: 0.15
Compound: NC[C@H]1CC[C@H](C(=O)N[C@@H](Cc2ccccc2)c2nc(-c3ccc4c(N)n[nH]c4c3)c(Cl)[nH]2)CC1.O=C(O)C(F)(F)F
2PT (Plasma): >40 µM
2aPTT [5]: 2 µM
